A selection: hits, their analogues and other compounds. The true share with any hit is near 1.2%.
TRPN1 ag: agonists of zebrafish TRPN1 channel | 220,000 tested, 0.18% active | activation, % at 3 µM | HEK293 zebrafish TRPN1-YFP, Fluo-8 calcium fluorescence; 100% = response to 87 µM carbachol;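 active = activation above its plate's cutoff, the mean activation of test wells on that plate plus 3 SD, cut at about 19% in these data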;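 also: 0% = DMSO alone and 100% = 87 µM carbachol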
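Control set: carbachol 87 µM as high control, DMSO as low control; system: HEK293 stable line with zebrafish TRPN1-YFP; read-out: % activation versus carbachol response; detection: intracellular calcium fluorescence with Fluo-8; doses: single test compound dose, 3 µM nominal, 0.3% DMSO; schedule: dye 1 h 37 °C plus 30 min RT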
CHO-K1 Ca ag: M1 agonist counterscreen hit in parental CHO-K1 cells; Fluo-8 calcium fluorescence; scaled to maximal ATP response, vehicle zero; activation, % at 3 µM; 360,000 tested, 0.48% active; in the data active = activation above about 15%;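 also: untransfected CHO-K1 host cells lacking M1 receptor as counterscreen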
M1 PAM parental: counter-screen for M1 PAMs: effect in parental CHO-K1 cells; activation, % at 3 µM; ATP EC20, Fluo-8 calcium fluorescence; 0% at ATP EC20, 100% at ATP max; 360,000 tested, 0.02% active;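 active = activation above the run cutoff, the mean activation of all test compounds plus 3 SD, cut at about 40% in these data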;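 also: peak over basal fluorescence ratio in a 140 s read after ATP addition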
TRPML3 ag: activates the human TRPML3 channel. Q8TDD5. AID 1448. HEK293 TRPML3-YFP, Fluo-8 calcium fluorescence; 100% = the carbachol control signal. activation, % at 3 µM. 220,000 tested, 0.29% active;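 active = activation above its plate's cutoff, the mean activation of the plate's test wells plus 3 SD, cut at about 12% in these data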;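 also: 0% = DMSO only wells and 100% = carbachol wells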
Target sequence (Q8TDD5 whole entry, looked up): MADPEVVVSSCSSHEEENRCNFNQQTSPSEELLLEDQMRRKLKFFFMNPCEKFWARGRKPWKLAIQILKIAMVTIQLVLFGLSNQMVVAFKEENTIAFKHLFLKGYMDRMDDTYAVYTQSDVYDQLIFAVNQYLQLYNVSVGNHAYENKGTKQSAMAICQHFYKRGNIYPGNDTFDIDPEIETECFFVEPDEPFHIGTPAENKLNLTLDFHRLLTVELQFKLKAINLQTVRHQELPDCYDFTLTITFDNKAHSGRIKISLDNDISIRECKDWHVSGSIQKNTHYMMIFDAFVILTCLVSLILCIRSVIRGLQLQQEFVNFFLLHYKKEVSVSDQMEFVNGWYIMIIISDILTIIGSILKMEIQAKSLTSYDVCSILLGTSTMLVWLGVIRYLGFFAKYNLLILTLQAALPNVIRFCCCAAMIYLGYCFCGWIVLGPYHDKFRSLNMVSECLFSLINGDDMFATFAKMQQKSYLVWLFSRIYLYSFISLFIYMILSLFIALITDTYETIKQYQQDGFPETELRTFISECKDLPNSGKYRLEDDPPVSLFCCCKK
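system = HEK293 cells stably carrying human TRPML3-YFP | doses = one concentration, 3 µM nominal, 0.3% DMSO | timing = dye loading 1 h 37 °C then 30 min ambient, 125 s read | detection = Fluo-8 calcium dye fluorescence, ex 470-495, em 515-575 nm | benchmarks = high control carbachol 87 µM, low control DMSO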
CHO-K1 Ca antag: M1 antagonist counterscreen hit in parental CHO-K1 cells; inhibition, % at 3 µM; AID 602250; ATP-induced calcium, Fluo-8 fluorescence; 360,000 tested, 0.6% active;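 active = inhibition above a per-plate cutoff, the plate's mean sample inhibition plus 3 SD, cut at about 24% in these data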;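 also: 0% = DMSO plus EC80 ATP and 100% = DMSO alone without ATP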
Numbers without * were called inactive; / = no result shown; + = active, no number.

SMILES | TRPN1 ag | CHO-K1 Ca ag | M1 PAM parental | TRPML3 ag | CHO-K1 Ca antag
CC(C)(C)NC(=O)CSc1nc(Cc2ccccc2)nc2ccccc12 | / | 0 | 18 | / | -11
O=C(Cc1ccc(Cl)cc1)NCC(=O)N1CCC2(CC1)NCCc1[nH]cnc12 | / | 0 | 7 | / | 3
Cc1cc(NC(=O)c2ccc(Cl)cc2)n(CCC#N)n1 | / | 16* | 8 | / | 7
Cc1noc(C)c1Cn1c(C)c(C(=O)NCc2ccc3c(c2)OCCO3)sc1=O | / | 2 | 30 | / | -11
N#CC(C#N)=C1C=C2C=C(N3CCCCC3)CCC2CC1 (centres undefined) | + | / | / | 380* | /
CC(=O)Nc1ccc(N/C(N)=N/c2nc(C)cc(C)n2)cc1 | 1 | 0 | -8 | 1 | 13
CC(=O)c1cccc(N(C(=O)CS(=O)CC(=O)Nc2ccc(F)cc2)C(C(=O)NC2CCCCC2)c2ccc(C)o2)c1 (centres undefined) | 0 | 0 | -7 | 1 | 10
CCCCN(CCCNC(=O)c1ccc2c(c1)NC(=O)CN2C)c1ccccc1 | / | 1 | 17 | / | -12
CCOC(=O)C1C(c2ccc(O)c(OC)c2)NC(=O)NC1(O)C(F)(F)F (centres undefined) | / | 0 | 6 | / | -2
O=C(O)CC(C(=O)OC1CCCCC1)N1CCOCC1 (centres undefined) | 4 | 0 | -13 | 1 | 31*
NC(=O)c1ccc(Oc2ncc(C(F)(F)F)cc2Cl)cc1 | -2 | 16* | 25 | 0 | -1
COc1ccc(N=C2SCC(c3ccc([N+](=O)[O-])cc3)=NN2CCO)cc1 | 1 | 15* | -7 | 0 | 15
CCOC(=O)C1(C)CCCN(C(=O)c2ccc(OC)cc2)C1 (centres undefined) | / | 1 | 19 | / | -11
CC1(C(=O)NS(=O)(=O)c2ccccc2C(F)(F)F)CCN1C(=O)CCC1CCCC1 (centres undefined) | / | 0 | -5 | / | 4
CC(C)c1ccc(CC(=O)N2CCC2(C)C(=O)NS(=O)(=O)c2cccc(OC(F)F)c2)cc1 (centres undefined) | / | 0 | 19 | / | -9
N#Cc1ccsc1NC(=O)c1cccc([N+](=O)[O-])c1 | 4 | 3 | -13 | 2 | 9
Cc1nn(C(=O)c2ccco2)c(C)c1Sc1ccccc1 | -2 | 0 | 12 | -1 | -5
CCN1C(=O)/C(=C/c2ccc(OCc3ccc(C(=O)O)cc3)c(Cl)c2)NC1=S | / | 16* | 6 | / | 29*
Cc1ccsc1C(=O)N1CCC1(C)C(=O)Nc1ccc2c(c1)OCCO2 (centres undefined) | / | 1 | 11 | / | -9
O=C(NCCN1C(=O)S/C(=C\c2ccc(OC(F)F)cc2)C1=O)[C@@H]1CCCN1C(=O)c1cccs1 | -2 | 21* | 1 | -1 | 9
COc1ccc([C@@H]2C[C@H]3[C@@H](CN2S(=O)(=O)c2ccccc2)C(=O)C[C@@H](c2ccc(OC)cc2)N3S(=O)(=O)c2ccccc2)cc1 | / | 0 | -7 | / | 28*
Cc1sc(NC(=O)C2CCCCC2C(=O)O)c(C(N)=O)c1-c1ccc(C(C)(C)C)cc1 (centres undefined) | 0 | 3 | 23 | 0 | -9
COc1ccc(S(=O)(=O)N2CCCCC2)cc1 | 1 | 0 | -5 | 1 | 27*
O=C(CSc1ncccn1)NC(=O)NC1CCCC1 | / | 1 | 15 | / | -16
Cn1nc(C(F)(F)F)c(-c2cccc(C(F)(F)F)c2)c1NC(=O)Nc1ccc(F)cc1 | 17 | 15* | -25 | 9 | 33*
SMILES | TRPN1 ag | CHO-K1 Ca ag | M1 PAM parental | TRPML3 ag | CHO-K1 Ca antag
CCN(CC)C(=O)c1cccc(-c2csc(C(C)(O)c3cccc(F)c3)n2)c1 (centres undefined) | / | 13 | 9 | / | -12
N#CC1=C(SCC(=O)c2ccccc2)NC2=C(C(=O)CCC2)C1c1ccco1 (centres undefined) | 2 | 1 | -6 | 0 | 31*
Cc1ccc(CNC(=S)Nc2cc(C(=O)O)ccc2C)cc1 | 0 | 0 | -19 | 1 | 31*
CC(=NCc1ccccc1)c1ccc(O)cc1O | / | 1 | -2 | / | -4
Cn1c(=O)c(=O)n(C)c2cc(S(=O)(=O)N3CCC(Cc4ccccc4)CC3)ccc21 | 1 | 1 | 7 | 1 | -3
CCCN1C(=O)/C(=C/c2ccc(N3CCOCC3)cc2)NC1=S | 24* | 24* | 1 | 12* | 15
C[C@@H]1CN([C@H](C)CO)C(=O)CCCn2cc(nn2)CO[C@H]1CN(C)C(=O)Nc1ccc(C(C)(C)C)cc1 | / | 1 | 21 | / | 6
COc1ccc(N2CC(NC(=O)N3CCN(c4ccccc4)CC3)CC2=O)cc1 (centres undefined) | 2 | 16* | 20 | 1 | -5
CN(C)c1ccc2c(c1)OC(N)=C(C#N)C2c1cccc(F)c1 (centres undefined) | 14 | 17* | 11 | 6 | 8
C/C=C(\C)C(=O)OC1[C@H](OC(C)=O)C2(CO)C(CC1(C)C)C1=CCC3C4(C)CCC(O[C@@H]5O[C@H](C(=O)O)[C@@H](O[C@@H]6O[C@H](CO)[C@@H](O)[C@H](O)[C@H]6O)[C@H](O)[C@H]5O[C@H]5O[C@H](CO)[C@@H](O)[C@H](O)[C@H]5O)[C@](C)(CO)C4CCC3(C)[C@]1(C)C[C@H]2O (some centres undefined) | / | 98* | -19 | / | 102*
COc1ccc(Nc2nc(N)nc(CSC(=S)N3CCCCC3)n2)cc1 | -1 | 1 | 9 | -1 | -2
CC(C)CN1C(=O)c2ccc(C(=O)Nc3ccncc3)cc2C1=O | 8 | 18* | 0 | 5 | -16
O=C(CC(=O)N/N=C/c1cccs1)NCc1ccccc1 | -1 | 16* | 1 | 0 | 7
CCN(CC)CC#CCC(O)(c1ccccc1)C1CCCCC1 (centres undefined) | 1 | 16* | -6 | 1 | 19
COc1ccc([C@H]2CN(Cc3ccccc3)C(=O)[C@@H]2CC(=O)Nc2ccccc2)cc1 | / | 1 | 4 | / | 1
O=C(Cn1ccc([N+](=O)[O-])n1)NCc1nc2ccccc2[nH]1 | -1 | 17* | 18 | 0 | 0
CC(C)c1ccc(OCC(O)CNC(C)c2ccccc2)cc1 (centres undefined) | / | 21* | 24 | / | -8
O=C(NCc1ccccc1)[C@@H]1CCCN1C(=O)[C@@H]1CCCN1C(=O)c1cccs1 | / | 1 | 18 | / | -17
Cc1c(C(=O)c2ccc(N(C)C)cc2)c2ccccn2c1CCC#N | -1 | 0 | -18 | 0 | 25*
Cc1cc(C)cc(CC(=O)N2CCC2(C)C(=O)NS(=O)(=O)c2ccc(Br)cc2)c1 (centres undefined) | / | 0 | 5 | / | 1
Cc1cc(C)c(OCC(=O)OCC(=O)NCc2cccs2)c(C)c1 | / | 0 | -12 | / | 5
CCOC(=O)C1=C[C@@H](C(C)(C)C)N(S(=O)(=O)c2ccc(C)cc2)[C@H]1c1ccc(C)cc1 | / | 1 | 15 | / | 13
CCc1nc2c(OCCC3CCCCC3)cccn2c1N(C=O)Cc1ccc(OC)cc1 | / | 0 | 0 | / | -4
CC1=C(C(=O)N(C)C)CC(CC(=O)NCc2cccs2)C(=O)N1CCC1=CCCCC1 (centres undefined) | / | 0 | 13 | / | -10
N#Cc1c(NC(=O)c2ccc(-c3ccccc3[N+](=O)[O-])o2)sc2c1CCCC2 | 0 | -1 | -6 | 0 | 28*

Assay outcomes: PubChem, The Scripps Research Institute Molecular Screening Center
